Assay results collected from several papers.
Each line is one published result; the experiments were not run side by side.
Target: Interleukin-1 receptor-associated kinase 4 (IRAK4, Homo sapiens, UniProt Q9NWZ3)
Residues used in one study (Q9NWZ3 1-460): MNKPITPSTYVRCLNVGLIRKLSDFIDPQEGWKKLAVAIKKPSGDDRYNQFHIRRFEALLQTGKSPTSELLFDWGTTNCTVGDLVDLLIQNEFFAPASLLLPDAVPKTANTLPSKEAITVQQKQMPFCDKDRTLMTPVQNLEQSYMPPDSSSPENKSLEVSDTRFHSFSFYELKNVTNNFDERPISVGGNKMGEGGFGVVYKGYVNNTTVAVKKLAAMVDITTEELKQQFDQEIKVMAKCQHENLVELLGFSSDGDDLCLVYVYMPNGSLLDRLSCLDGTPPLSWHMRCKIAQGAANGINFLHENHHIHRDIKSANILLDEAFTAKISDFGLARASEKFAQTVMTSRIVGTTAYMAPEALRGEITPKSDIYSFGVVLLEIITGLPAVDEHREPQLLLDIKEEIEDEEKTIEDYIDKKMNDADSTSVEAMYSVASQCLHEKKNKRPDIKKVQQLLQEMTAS

SMILES | read-out | method | tested at | remaining binding
c1cnn2ncc(-c3ccnc(N4CCC45COC5)n3)c2c1 | binding | – | 1 µM | 79%
CNCc1ccccc1-c1csc([C@H](C)Nc2nc(C)nc3cc(OC)c(OC)cc23)c1 | cell-free assay | competition with immobilised ligand | 1 µM | 89%
C[C@@H]1CCN(c2nccc(-c3cnn4ncccc34)n2)C1 | binding | – | 1 µM | 100%
c1cncc(-c2cccc(Nc3nccc(NC4CCCCC4)n3)c2)c1 | binding | competition with immobilised ligand | 10 µM | 34%
COc1ccnn2ncc(-c3ccnc(N(C)C)n3)c12 | binding | – | 1 µM | 80%
CCN1CCN(Cc2ccc(C(=O)Nc3ccc(C)c(Oc4ccc5c(c4)CC(=O)N5)c3)cc2C(F)(F)F)CC1 | binding | competition with immobilised ligand | 1 µM | 84%
O=C(NCCCC1CCCCC1)c1ccc(CNC(=O)c2cnn(-c3ccccc3)c2C(F)(F)F)cc1 | cell-free assay | competition with immobilised ligand | 0.1 µM | 100%
CN(C)c1ncc(F)c(-c2cnn3ncccc23)n1 | binding | – | 1 µM | 69%
O=C(O)[C@H]1[C@H](Cn2nnc3ccccc3c2=O)CC[C@@H]1C(=O)c1ccc(OCCC2CCOCC2)cc1 | cell-free assay | competition with immobilised ligand | 1 µM | 76%
O=C(c1ccc(Nc2ncc(Cl)c(-c3ccc(Cl)s3)n2)cc1)N1CCC(N2CCCC2)CC1 | binding | competition with immobilised ligand | 1 µM | 60%
CN(CCCC(F)(F)F)c1nccc(-c2cnn3ncccc23)n1 | binding | – | 1 µM | 100%
Cc1cnc(Nc2ccc(C(=O)N3CCC(N4CCCC4)CC3)cc2)nc1-c1cc2ccccc2s1 | binding | competition with immobilised ligand | 1 µM | 45%
O=C(NCC1CCOCC1)c1n[nH]cc1NC(=O)c1c(F)cccc1F | binding | competition with immobilised ligand | 1 µM | 100%
O=C(Nc1ccc(Oc2ccc(F)cc2)cc1)N1CCc2ncccc2[C@H]1c1ccc(F)cc1 | cell-free assay | competition with immobilised ligand | 1 µM | 96%
FC(F)(F)Oc1cccc(-c2cnc3ccc(-c4ccncc4)nn23)c1 | cell-free assay | competition with immobilised ligand | 5 µM | 1.6%
O=C(c1ccc(Nc2ncc(Cl)c(-c3cc4ccccc4s3)n2)cc1)N1CCC(N2CCCC2)CC1 | binding | competition with immobilised ligand | 1 µM | 57%
CCS(=O)(=O)c1cc2cc(C[C@@](O)(CC(C)(C)c3ccc(F)cc3C(N)=O)C(F)(F)F)[nH]c2cn1 | cell-free assay | competition with immobilised ligand | 1 µM | 100%
CN(C)c1nccc(-c2cnc3ncccn23)n1 | binding | – | 1 µM | 74%
O=C1NC(c2ccccn2)Sc2ccccc21 (centres unmarked) | cell-free assay | competition with immobilised ligand | 1 µM | 100%
CNC(=O)[C@@H]1CC[C@@H](n2c(-c3ccc4cnccc4c3)nc3ccc(C(=O)NCc4cccc(C(N)=O)c4)cc32)C1 | binding | competition with immobilised ligand | 1 µM | 100%
